According to ChEMBL document CHEMBL2439950, “Arylamino methylene bisphosphonate derivatives as bone seeking matrix metalloproteinase inhibitors” (Bioorg Med Chem, 2013):

Legend:
[1] = target: Matrix metalloproteinase-14 (Homo sapiens, UniProt P50281); assay: Inhibition of MMP14 catalytic domain (unknown origin) using Mca-Pro-Leu-Gly-Leu-Dpa-Ala-Arg-NH2 as substrate incubated for 30 mins prior to substrate addition measured after 2 to 4 hrs by fluorometric assay
Method in brief: (§1)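 Catalytic domains of MMP-8, MMP-9 or MMP-14 were preincubated 30 min at 25 °C with inhibitor (six concentrations, 0.1 nM–100 μM) in 50 mM Tris-HCl pH 7.5, 200 mM NaCl, 1 mM CaCl2, 1 μM ZnCl2, 0.05% Brij-35, 1% DMSO. Substrate was added to 2.5 μM final for 2–4 h at 37 °C, then acetic acid stop. Fluorescence read at 340/405 nm, in triplicate; IC50 fitted from percent inhibition.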

Neutrophil collagenase = Neutrophil collagenase (Homo sapiens, UniProt P22894); assay: Inhibition of MMP8 catalytic domain (unknown origin) using Mca-Pro-Leu-Gly-Leu-Dpa-Ala-Arg-NH2 as substrate incubated for 30 mins prior to substrate addition measured after 2 to 4 hrs by fluorometric assay; method in brief: as §1
Hydroxyapatite = assay: Binding affinity to bone mineral hydroxyapatite assessed as adsorbed level at 100 uM after 2 hrs by UV-spectrophotometric analysis
Method in brief: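 Duplicate 5 ml aliquots of 100 μM bisphosphonic acid in 50 mM Tris-HCl pH 7.5, stirred with 4 mg hydroxyapatite at 37 °C for 2 h. After centrifugation (10 min, 8000 rpm) and 0.22 μm filtration, supernatant absorbance was quantified against calibration lines.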

[2] = target: 72 kDa type IV collagenase (Homo sapiens, UniProt P08253); assay: Inhibition of APMA-activated recombinant human MMP2 using Mca-Pro-Leu-Gly-Leu-Dpa-Ala-Arg-NH2 as substrate incubated for 30 mins prior to substrate addition measured after 2 to 4 hrs by fluorometric assay
Method in brief: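 Human pro-MMP-2 was activated with 2 mM APMA for 1 h at 37 °C. Enzyme and inhibitor (six concentrations, 0.1 nM–100 μM) were preincubated 30 min at 25 °C in Tris-HCl pH 7.5 buffer with NaCl, CaCl2, ZnCl2, Brij-35 and 1% DMSO. Substrate was added to 2.5 μM final, run 2–4 h at 37 °C, and stopped with 3% acetic acid. Fluorescence read at ex 340/em 405 nm, in triplicate; IC50 from percent inhibition versus no-inhibitor controls.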

[3] = Cytotoxicity against mouse J774A1 cells assessed as cell viability at 100 uM after 48 hrs by MTT assay; format: functional; details: J774.A1, 48 h, read-out: Activity
Method in brief: (§2)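 J774 A.1 cells were grown in DMEM and HepG2 in MEM, each with 10% FBS, penicillin, streptomycin and 2 mM L-glutamine, at 37 °C in 5% CO2. Seeded at 1-5·10^4 cells/well with half-log diluted compounds, 1% DMSO final, for 48 h. MTT was added to 0.5 mg/mL final for 3-4 h, solubilized in 50% DMSO/50% EtOH, and read at 570 nm. Background came from Triton X-100 lysed wells, and viability was taken relative to untreated controls.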

[4] = target: Matrix metalloproteinase-9 (Homo sapiens, UniProt P14780); assay: Inhibition of MMP9 catalytic domain (unknown origin) using Mca-Pro-Leu-Gly-Leu-Dpa-Ala-Arg-NH2 as substrate incubated for 30 mins prior to substrate addition measured after 2 to 4 hrs by fluorometric assay; method in brief: as §1
[5] = Cytotoxicity against human HepG2 cells assessed as cell viability at 100 uM after 48 hrs by MTT assay; format: cell-based; details: read-out: Activity; method in brief: as §2

Matrix metalloproteinase-9, sequence (P14780 whole entry, the tested form may be a part): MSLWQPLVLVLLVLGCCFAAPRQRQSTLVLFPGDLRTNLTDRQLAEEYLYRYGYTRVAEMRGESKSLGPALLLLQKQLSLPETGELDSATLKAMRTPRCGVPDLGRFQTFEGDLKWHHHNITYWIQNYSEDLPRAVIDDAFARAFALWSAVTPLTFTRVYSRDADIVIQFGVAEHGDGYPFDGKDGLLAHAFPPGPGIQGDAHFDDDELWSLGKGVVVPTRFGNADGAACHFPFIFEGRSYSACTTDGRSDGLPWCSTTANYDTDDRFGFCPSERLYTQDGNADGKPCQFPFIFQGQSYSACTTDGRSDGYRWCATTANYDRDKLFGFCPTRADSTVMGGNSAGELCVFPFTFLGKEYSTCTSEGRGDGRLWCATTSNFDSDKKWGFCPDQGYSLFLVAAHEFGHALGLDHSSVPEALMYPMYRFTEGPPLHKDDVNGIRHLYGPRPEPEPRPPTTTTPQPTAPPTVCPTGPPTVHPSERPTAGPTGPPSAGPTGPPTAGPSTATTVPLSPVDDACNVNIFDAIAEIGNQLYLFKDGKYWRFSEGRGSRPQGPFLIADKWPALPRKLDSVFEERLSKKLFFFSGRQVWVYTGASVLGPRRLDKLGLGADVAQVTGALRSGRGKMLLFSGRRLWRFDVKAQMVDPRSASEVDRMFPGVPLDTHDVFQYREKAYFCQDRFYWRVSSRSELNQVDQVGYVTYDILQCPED
72 kDa type IV collagenase, sequence (P08253 whole entry): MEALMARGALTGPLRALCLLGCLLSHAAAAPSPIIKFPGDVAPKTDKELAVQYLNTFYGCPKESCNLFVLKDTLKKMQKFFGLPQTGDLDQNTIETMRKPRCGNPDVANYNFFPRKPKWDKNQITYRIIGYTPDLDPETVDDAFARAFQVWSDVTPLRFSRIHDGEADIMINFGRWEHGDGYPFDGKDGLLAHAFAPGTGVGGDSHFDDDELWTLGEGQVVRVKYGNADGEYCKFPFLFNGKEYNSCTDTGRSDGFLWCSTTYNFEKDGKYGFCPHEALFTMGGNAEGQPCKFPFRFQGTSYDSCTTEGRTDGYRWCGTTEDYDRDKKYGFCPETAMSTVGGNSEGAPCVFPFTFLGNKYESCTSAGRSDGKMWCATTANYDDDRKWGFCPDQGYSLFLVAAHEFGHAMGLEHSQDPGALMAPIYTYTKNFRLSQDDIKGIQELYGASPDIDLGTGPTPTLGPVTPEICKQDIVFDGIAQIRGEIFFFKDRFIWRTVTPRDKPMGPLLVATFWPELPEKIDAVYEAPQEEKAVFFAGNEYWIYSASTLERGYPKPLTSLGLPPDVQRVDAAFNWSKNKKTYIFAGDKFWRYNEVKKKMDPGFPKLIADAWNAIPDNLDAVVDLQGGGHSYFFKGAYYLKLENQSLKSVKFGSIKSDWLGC
Neutrophil collagenase, sequence (P22894 whole entry, the tested form may be a part): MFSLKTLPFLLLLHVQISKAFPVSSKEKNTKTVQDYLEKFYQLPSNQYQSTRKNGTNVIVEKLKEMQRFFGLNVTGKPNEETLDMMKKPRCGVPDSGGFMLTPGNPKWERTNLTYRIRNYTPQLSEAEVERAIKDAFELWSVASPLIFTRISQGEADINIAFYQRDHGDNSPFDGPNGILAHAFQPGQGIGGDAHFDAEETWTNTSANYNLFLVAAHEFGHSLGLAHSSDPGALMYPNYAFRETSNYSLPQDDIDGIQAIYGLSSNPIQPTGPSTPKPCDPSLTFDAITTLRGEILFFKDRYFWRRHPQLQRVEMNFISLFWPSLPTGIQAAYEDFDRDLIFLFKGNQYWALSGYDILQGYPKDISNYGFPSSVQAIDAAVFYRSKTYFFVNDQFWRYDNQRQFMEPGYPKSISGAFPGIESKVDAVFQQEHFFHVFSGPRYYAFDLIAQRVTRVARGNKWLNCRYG

| IC50 [1] | IC50 (Neutrophil collagenase) | Activity (Hydroxyapatite) | IC50 [2] | IC50 [4] | Compound | viability at 100 µM [3] | viability at 48 h, 100 µM [5] |
| --- | --- | --- | --- | --- | --- | --- | --- |
| > 100 µM | > 100 µM | 70.1% | 37.4 µM | > 100 µM | O=P(O)(O)C(Nc1cccc(Br)c1)P(=O)(O)O | 72% | 67% |
| 49.5 µM | 43 µM | 60.7% | 2.8 µM | 87 µM | O=P(O)(O)C(Nc1ccc(Oc2ccc(Br)cc2)cc1)P(=O)(O)O | 15.3% | 90% |
| > 100 µM | > 100 µM | 88% | 6.6 µM | > 100 µM | O=P(O)(O)C(Nc1ccc(O)cc1)P(=O)(O)O | 19.5% | 101% |
| > 100 µM | > 100 µM | 42.5% | 15 µM | > 100 µM | O=P(O)(O)C(Nc1ccc(C(F)(F)F)cc1)P(=O)(O)O | 53% | 100% |
| > 100 µM | > 100 µM | 61.2% | 28.2 µM | > 100 µM | O=P(O)(O)C(Nc1ccc(F)cc1)P(=O)(O)O | 80.4% | 94% |
| 43 µM | 44 µM | 66.2% | 2.8 µM | > 100 µM | O=P(O)(O)C(Nc1ccc(Oc2ccccc2)cc1)P(=O)(O)O | 44% | 105% |
| > 100 µM | > 100 µM | 76% | 36 µM | > 100 µM | N#Cc1ccc(NC(P(=O)(O)O)P(=O)(O)O)cc1 | 86% | 77% |
| 3.9 µM | 2.4 µM | 49% | 6 µM | 30 µM | O=P(O)(O)C(Nc1ccc(Br)cc1)P(=O)(O)O | 81% | 94% |
| 26 µM | 15 µM | 76% | 20 µM | 20 µM | O=[N+]([O-])c1ccc(NC(P(=O)(O)O)P(=O)(O)O)cc1 | 76% | 84% |
| 33.5 µM | 30 µM | 60% | > 100 µM | > 100 µM | O=P(O)(O)C(Nc1ccc(-c2ccccc2)cc1)P(=O)(O)O | 36% | 88% |
| > 100 µM | > 100 µM | 63.6% | 42 µM | > 100 µM | O=P(O)(O)C(Nc1cccc(F)c1)P(=O)(O)O | 84% | 70% |
| 76 µM | 39.9 µM | 52.1% | 2.1 µM | 55 µM | O=P(O)(O)C(Nc1ccc(Oc2ccc(Cl)cc2)cc1)P(=O)(O)O | 73% | 87% |

The next lines start with the compound.

| Compound | IC50 [1] | IC50 (Neutrophil collagenase) | Activity (Hydroxyapatite) | IC50 [2] | IC50 [4] | viability at 100 µM [3] | viability at 48 h, 100 µM [5] |
| --- | --- | --- | --- | --- | --- | --- | --- |
| O=P(O)(O)C(Nc1ccc(Cl)cc1Cl)P(=O)(O)O [2,4-DICHLOROPHENYLAMINOMETHYLENEBISPHOSPHONIC ACID] | > 100 µM | > 100 µM | 56.8% | > 100 µM | > 100 µM | 59% | 73% |
| O=P(O)(O)C(O)(Cn1ccnc1)P(=O)(O)O [ZOLEDRONIC ACID] | 12.6 µM | 17.6 µM | – | 7 µM | 52 µM | – | – |
| O=P(O)(O)C(Nc1ccccc1)P(=O)(O)O [(PHENYLAMINO)METHYLENEDIPHOSPHONIC ACID] | > 100 µM | > 100 µM | 58% | > 100 µM | > 100 µM | 68% | 96% |
| O=P(O)(O)C(Nc1cccc2ccccc12)P(=O)(O)O | 69 µM | 61 µM | 51.6% | 6.4 µM | 6 µM | 33% | 98% |
| Cc1ccc(NC(P(=O)(O)O)P(=O)(O)O)cc1 [(P-TOLYLAMINO)METHYLENEDIPHOSPHONIC ACID] | > 100 µM | 36 µM | 23.9% | > 100 µM | > 100 µM | 83% | 104% |
| O=P(O)(O)C(Sc1ccc(Cl)cc1)P(=O)(O)O [TILUDRONIC ACID] | 30.5 µM | 32 µM | 51.5% | 7.2 µM | > 100 µM | 14% | 61% |
| O=P(O)(O)C(Nc1ccc(Cl)cc1)P(=O)(O)O [(4-CHLOROPHENYLAMINO)METHYLENEDIPHOSPHONIC ACID] | > 100 µM | > 100 µM | 64.2% | > 100 µM | > 100 µM | 86% | 97% |
| O=P(O)(O)C(Nc1cccc(-c2ccccc2)c1)P(=O)(O)O | 40 µM | 52 µM | 66.4% | > 100 µM | > 100 µM | 49% | 102% |
| O=[N+]([O-])c1cc(NC(P(=O)(O)O)P(=O)(O)O)ccc1F | > 100 µM | > 100 µM | 66.2% | 25 µM | > 100 µM | 69% | 69% |
| O=[N+]([O-])c1cccc(NC(P(=O)(O)O)P(=O)(O)O)c1 [(3-NITROPHENYLAMINO)METHYLENEDIPHOSPHONIC ACID] | > 100 µM | > 100 µM | 57.8% | 15.5 µM | > 100 µM | 54% | 83% |
| O=P(O)(O)C(Nc1ccc(Cl)c(Cl)c1)P(=O)(O)O [3,4-DICHLOROPHENYLAMINOMETHYLENEBISPHOSPHONIC ACID] | 20 µM | 25.5 µM | 53.5% | > 100 µM | > 100 µM | 81% | 98% |
| O=P(O)(O)C(Nc1cccc(C(F)(F)F)c1)P(=O)(O)O | > 100 µM | > 100 µM | 50.3% | 20.8 µM | > 100 µM | 62% | 83% |
